Data on one compound can be found in ChEMBL document CHEMBL2029240 (ACS Med Chem Lett, 2011).

The target in data set [1] is T1, Voltage-gated inwardly rectifying potassium channel KCNH2 (Homo sapiens, UniProt Q12809). The data set is described as follows: Displacement of [3H]dofetilide from human ERG. Background: In a radioligand displacement assay an active substance lowers the binding of a labelled ligand.
Data set [2] concerns the target hERG (KCNH2) (Homo sapiens, UniProt Q12809). The data set is described as follows: Inhibition of human ERG at 10 uM by patch clamp assay. On the technique in general: In patch-clamp work, channel activity is measured electrically.
In data set [3] the target is C-C chemokine receptor type 2 (Mus musculus, UniProt P51683). The data set is described as follows: Binding affinity to mouse CCR2. The essentials: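 Mouse CCR2 binding assay, with affinity reported as IC50.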
Chain of C-C chemokine receptor type 2 (Mus musculus, UniProt P51683) (P51683 whole entry): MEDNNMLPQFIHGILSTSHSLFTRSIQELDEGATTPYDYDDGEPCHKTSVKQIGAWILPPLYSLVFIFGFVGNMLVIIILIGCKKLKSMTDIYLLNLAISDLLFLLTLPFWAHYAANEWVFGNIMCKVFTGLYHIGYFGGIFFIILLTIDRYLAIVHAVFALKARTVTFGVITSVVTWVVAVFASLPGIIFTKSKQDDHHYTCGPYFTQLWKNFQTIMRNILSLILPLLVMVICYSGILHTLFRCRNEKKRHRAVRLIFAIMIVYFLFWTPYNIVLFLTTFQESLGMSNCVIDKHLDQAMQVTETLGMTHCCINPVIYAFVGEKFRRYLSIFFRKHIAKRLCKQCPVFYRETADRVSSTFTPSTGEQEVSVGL
The target of data set [4] is T2, C-C chemokine receptor type 2 (Rattus norvegicus, UniProt O55193).
T2 sequence (O55193 whole entry): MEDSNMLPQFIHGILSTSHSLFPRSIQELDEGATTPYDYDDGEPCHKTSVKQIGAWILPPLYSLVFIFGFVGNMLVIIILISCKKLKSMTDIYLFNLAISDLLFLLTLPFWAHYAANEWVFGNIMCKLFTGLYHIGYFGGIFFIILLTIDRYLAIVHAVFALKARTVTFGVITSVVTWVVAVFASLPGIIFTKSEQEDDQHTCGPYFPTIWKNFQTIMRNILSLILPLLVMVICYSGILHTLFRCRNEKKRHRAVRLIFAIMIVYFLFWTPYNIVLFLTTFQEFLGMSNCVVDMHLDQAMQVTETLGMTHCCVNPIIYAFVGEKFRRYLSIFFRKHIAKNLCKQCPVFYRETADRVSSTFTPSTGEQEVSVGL
The data set is described as follows: Binding affinity to rat CCR2.

The target of data set [5] is T2, C-C chemokine receptor type 2. The data set is described as follows: Antagonist activity at rat CCR2. The data set is classed as functional.
Data set [6] has as its target T3, C-C chemokine receptor type 1 (Homo sapiens) (UniProt P32246).
T3 sequence (whole entry): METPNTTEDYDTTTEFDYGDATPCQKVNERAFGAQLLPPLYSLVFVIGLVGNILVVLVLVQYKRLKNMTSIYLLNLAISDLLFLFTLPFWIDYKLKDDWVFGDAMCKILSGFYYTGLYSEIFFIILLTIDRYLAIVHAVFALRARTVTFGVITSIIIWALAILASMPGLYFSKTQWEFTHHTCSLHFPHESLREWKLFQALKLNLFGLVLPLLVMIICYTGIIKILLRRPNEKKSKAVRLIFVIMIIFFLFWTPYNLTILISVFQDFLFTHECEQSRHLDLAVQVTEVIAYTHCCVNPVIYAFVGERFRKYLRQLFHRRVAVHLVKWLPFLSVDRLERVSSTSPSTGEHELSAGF
The data set is described as follows: Inhibition of CCR1 at 1 uM. The method in brief: (§1)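 Single-concentration screen at 1 μM against a broad panel of more than 50 targets (ion channels, transporters, chemokine receptors, other GPCRs), scored for significant inhibition.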

In data set [7] the target is T4, C-X-C chemokine receptor type 3 (Homo sapiens) (UniProt P49682).
T4 sequence (whole entry): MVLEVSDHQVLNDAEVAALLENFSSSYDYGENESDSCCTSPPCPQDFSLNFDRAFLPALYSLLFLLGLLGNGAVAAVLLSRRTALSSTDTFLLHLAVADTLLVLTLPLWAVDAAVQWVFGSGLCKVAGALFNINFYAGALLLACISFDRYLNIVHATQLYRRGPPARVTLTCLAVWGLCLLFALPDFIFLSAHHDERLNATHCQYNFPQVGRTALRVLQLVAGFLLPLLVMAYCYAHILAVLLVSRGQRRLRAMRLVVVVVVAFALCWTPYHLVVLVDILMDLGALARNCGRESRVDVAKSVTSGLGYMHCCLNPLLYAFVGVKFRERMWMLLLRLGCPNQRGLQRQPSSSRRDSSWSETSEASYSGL
The data set is described as follows: Inhibition of CXCR3 at 1 uM. The essentials:
as §1

In data set [8] the target is T5, C-X-C chemokine receptor type 5 (Homo sapiens) (UniProt P32302).
T5 sequence (whole entry): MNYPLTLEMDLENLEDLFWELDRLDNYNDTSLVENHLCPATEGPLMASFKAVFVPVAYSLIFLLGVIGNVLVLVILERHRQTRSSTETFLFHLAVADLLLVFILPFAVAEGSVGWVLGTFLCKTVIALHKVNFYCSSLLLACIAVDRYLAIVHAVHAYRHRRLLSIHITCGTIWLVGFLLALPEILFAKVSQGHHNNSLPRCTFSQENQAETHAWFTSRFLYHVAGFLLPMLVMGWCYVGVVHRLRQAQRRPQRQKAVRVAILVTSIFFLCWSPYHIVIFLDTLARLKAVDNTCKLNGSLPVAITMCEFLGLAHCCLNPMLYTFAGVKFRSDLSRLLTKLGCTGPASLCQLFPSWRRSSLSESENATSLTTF
The data set is described as follows: Inhibition of CXCR5 at 1 uM. The essentials:
as §1

The target in data set [9] is T1, Voltage-gated inwardly rectifying potassium channel KCNH2. The data set is described as follows: Inhibition of human ERG by patch clamp assay.
Data set [10] in a line: Fraction unbound in human serum. The data set is classed as ADME, cell-free.
Data set [11] is described as follows: Half life in human liver microsomes. The data set is classed as ADME, Microsome.
The target of data set [12] is T6, Cytochrome P450 1A2 (Homo sapiens, UniProt P05177).
T6 sequence (P05177 whole entry): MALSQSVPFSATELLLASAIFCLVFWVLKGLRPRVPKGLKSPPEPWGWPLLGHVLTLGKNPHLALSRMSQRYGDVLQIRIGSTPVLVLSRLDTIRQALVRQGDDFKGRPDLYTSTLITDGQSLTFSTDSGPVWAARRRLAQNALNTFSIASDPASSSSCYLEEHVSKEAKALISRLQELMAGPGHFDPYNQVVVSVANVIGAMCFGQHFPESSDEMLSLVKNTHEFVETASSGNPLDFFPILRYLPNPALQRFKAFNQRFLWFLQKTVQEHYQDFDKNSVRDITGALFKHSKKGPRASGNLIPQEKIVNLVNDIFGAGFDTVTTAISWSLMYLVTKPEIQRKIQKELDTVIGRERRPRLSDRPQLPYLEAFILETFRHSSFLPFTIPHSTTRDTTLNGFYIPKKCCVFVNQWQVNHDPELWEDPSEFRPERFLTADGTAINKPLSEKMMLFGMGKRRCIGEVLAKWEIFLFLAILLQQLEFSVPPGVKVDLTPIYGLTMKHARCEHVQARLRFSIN
The data set is described as follows: Inhibition of CYP1A2. Format: ADME.

Data set [13] has as its target Cytochrome P450 2C9 (Homo sapiens, UniProt P11712). The data set is described as follows: Inhibition of CYP2C9. Format: ADME.
The target of data set [14] is Cytochrome P450 2C19 (Homo sapiens, UniProt P33261). The data set is described as follows: Inhibition of CYP2C19. Format: ADME.
Chain of Cytochrome P450 2C19 (P33261 whole entry): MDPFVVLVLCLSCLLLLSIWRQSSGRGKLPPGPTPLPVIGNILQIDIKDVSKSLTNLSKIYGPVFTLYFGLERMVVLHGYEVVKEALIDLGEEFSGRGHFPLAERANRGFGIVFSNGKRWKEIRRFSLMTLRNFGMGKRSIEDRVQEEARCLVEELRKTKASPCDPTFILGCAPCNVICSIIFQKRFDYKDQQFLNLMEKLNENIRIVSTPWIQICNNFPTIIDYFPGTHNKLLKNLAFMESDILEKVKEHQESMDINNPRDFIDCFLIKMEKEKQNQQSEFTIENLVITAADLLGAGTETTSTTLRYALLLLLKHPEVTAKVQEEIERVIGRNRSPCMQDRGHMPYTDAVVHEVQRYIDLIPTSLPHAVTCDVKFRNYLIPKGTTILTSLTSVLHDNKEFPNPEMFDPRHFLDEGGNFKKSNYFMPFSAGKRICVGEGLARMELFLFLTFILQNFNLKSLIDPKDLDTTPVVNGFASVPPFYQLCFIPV
Data set [15] in a line: Induction of Cytochrome P450 up to 30 uM. Format: ADME.
Data set [16] is described as follows: Clearance in dog at 2 mg/kg, iv. Conditions: in vivo. Also on record: dose 2 mg/kg, route intravenous. The data set is classed as ADME, organism-based, Canis lupus familiaris.
Data set [17] in a line: Volume of distribution at steady state in dog at 2 mg/kg, iv. Format: ADME, organism-based, Canis lupus familiaris. Also on record: dose 2 mg/kg, route intravenous. Conditions: in vivo, read-out: Vdss.
The nature of data set [18]: Half life in dog at 2 mg/kg, iv. The data set is classed as ADME, organism-based, Canis lupus familiaris. Also on record: dose 2 mg/kg, route intravenous. Conditions: in vivo.
Data set [19] can be described thus: Tmax in rat at 10 mg/kg, po. Also on record: dose 10 mg/kg, route oral. Conditions: in vivo. Format: ADME, organism-based. The method in brief:
(§2)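 Rats were dosed iv at 2 mg/kg and orally at 10 mg/kg. Plasma PK parameters derived: CL (L/h/kg), Vss (L/kg), t1/2 (h), Cmax (nM), Tmax (h), AUC (nM h) and oral F%.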

Data set [20] can be described thus: Half life in rat at 10 mg/kg, po. Also on record: dose 10 mg/kg, route oral. Format: ADME, organism-based. Conditions: in vivo. The essentials: as §2
Data set [21] can be described thus: AUC in dog at 10 mg/kg, po. The data set is classed as ADME, organism-based, Canis lupus familiaris. Also on record: dose 10 mg/kg, route oral. Conditions: plasma.
Data set [22] can be described thus: Half life in dog at 10 mg/kg, po. Also on record: dose 10 mg/kg, route oral. Conditions: in vivo. The data set is classed as ADME, organism-based, Canis lupus familiaris.
The nature of data set [23]: Oral bioavailability in dog at 10 mg/kg. Format: ADME, organism-based, Canis lupus familiaris. Conditions: in vivo.

Activity calls are given as the source filed them.

T1 sequence (Q12809 whole entry): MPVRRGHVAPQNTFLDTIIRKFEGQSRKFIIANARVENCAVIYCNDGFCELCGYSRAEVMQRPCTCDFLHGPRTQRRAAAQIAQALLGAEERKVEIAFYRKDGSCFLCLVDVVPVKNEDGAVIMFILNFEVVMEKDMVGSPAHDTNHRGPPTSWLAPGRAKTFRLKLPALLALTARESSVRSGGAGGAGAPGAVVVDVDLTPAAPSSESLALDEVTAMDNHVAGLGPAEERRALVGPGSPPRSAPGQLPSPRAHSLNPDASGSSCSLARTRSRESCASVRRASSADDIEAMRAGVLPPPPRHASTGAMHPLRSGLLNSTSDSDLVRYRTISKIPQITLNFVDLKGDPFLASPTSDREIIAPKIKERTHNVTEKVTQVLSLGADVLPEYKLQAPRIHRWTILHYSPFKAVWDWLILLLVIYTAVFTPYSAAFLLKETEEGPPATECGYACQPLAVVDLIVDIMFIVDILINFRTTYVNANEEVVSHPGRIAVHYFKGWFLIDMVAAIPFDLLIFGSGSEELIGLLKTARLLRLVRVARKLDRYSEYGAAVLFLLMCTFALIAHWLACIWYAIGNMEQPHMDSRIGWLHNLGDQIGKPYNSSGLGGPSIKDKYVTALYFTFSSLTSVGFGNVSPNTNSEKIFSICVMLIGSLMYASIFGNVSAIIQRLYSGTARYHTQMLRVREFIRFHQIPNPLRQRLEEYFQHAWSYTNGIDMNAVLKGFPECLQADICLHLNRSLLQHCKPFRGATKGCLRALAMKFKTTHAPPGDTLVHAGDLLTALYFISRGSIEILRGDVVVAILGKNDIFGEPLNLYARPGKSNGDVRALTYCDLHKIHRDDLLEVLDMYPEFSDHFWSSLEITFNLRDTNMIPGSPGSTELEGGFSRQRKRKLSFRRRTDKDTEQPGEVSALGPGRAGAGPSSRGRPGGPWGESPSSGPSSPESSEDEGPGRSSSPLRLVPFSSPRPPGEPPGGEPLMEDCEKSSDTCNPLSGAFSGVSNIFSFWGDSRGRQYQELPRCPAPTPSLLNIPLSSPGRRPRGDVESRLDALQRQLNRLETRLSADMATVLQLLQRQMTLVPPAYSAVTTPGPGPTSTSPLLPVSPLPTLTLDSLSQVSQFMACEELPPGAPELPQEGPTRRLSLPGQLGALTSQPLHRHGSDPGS
Chain of Cytochrome P450 2C9 (P11712 whole entry): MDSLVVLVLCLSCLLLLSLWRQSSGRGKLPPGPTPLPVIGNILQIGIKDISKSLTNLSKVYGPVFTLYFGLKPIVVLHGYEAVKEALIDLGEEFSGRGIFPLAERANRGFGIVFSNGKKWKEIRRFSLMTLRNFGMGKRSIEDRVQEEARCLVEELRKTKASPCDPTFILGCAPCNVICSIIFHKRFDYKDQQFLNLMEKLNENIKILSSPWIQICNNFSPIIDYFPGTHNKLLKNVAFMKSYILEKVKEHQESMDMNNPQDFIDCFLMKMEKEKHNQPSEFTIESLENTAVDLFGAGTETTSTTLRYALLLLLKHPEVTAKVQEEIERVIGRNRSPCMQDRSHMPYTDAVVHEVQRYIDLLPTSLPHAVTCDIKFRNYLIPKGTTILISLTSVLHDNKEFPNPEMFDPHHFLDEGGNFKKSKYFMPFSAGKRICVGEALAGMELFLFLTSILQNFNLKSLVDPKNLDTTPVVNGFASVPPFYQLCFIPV
Chain of hERG (KCNH2) (Q12809 whole entry): as the sequence (Q12809 whole entry) above

Turning to `O=C(NCC(=O)N1CC[C@H](N[C@H]2CC[C@@](O)(c3ccc(-c4ncccn4)cn3)CC2)C1)c1cccc(C(F)(F)F)c1` [PF-4136309], the IC50 (as a rule, the point on the concentration scale where inhibition reaches its midpoint) in data set [1] is greater than 30 µM; in data set [3], 0.017 µM; in data set [4], 0.013 µM; in data set [5], 0.0028 µM; in data set [9], 20 µM; in [12], greater than 30 µM. Moreover, the IC50 in [13] and in [14] was greater than 30 µM throughout. Also, the inhibition (usually the relative decrease from the control value, in per cent) at 10 µM in data set [2] came to 35%. Moreover, the inhibition result in data set [6], in data set [7] and in data set [8] was “inactive” each time. In addition, the fraction unbound (in general, the share of the substance not bound to proteins or other matrix) in [10] worked out at 0.23. Also, the half-life (as a rule, the time needed for the level to fall by half in the phase considered) was 1.48 h in data set [11], 2.4 h in data set [18], 2.5 h in data set [20] and 3.2 h in data set [22]. Moreover, in data set [15], the Activity entry is on record as “Not Active”. Also, the clearance (usually the volume of plasma or blood freed of the substance per unit of time) in [16] is 7.67 mL/min/kg. Besides, in data set [17], the Vd was 0.62 L/kg. Further, the Tmax (in general, the time at which the peak concentration occurs) in data set [19] is 1.2 h. The AUC (in general, concentration integrated over time) in data set [21] turned out to be 35.6 µM·h. In addition, the bioavailability (commonly dose-corrected exposure relative to a reference, in per cent) in [23] came to 78%.
